In ChEMBL document CHEMBL4610084, “Antibacterial and ATP Synthesis Modulating Compounds from Salvia tingitana” (2020) one finds MIC data, which are given here for one molecule.

Values after ≈ are worked out from the molar mass of the structure shown.

The test system of the first experiment is Enterococcus faecalis. Kind of experiment: Antibacterial activity against Vancomycin resistant Enterococcus faecalis MB51 after 24 hrs by microdilution assay. Particulars: MB51, 24 h. It counts as functional. A digest of the protocol: (§1)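 Broth microdilution MIC, run as in an earlier cited report. Strains are clinical isolates identified by standard methods and MALDI-TOF; E. faecalis MB19 and MB51 are Ligurian seawater isolates. Highest concentration tested was 128 μg/mL. MICs are given in μg/mL and μM, with oxacillin and vancomycin as reference antibiotics.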
`COC(=O)[C@]1(C)CCC[C@@]2(C)[C@H]1CC[C@@](C)(O)[C@@H]2CC/C(C)=C/C[C@H]1OC(=O)C=C1C` gave an MIC of 296 µM (≈ 128 µg/mL).

A further experiment has as its system Enterococcus faecium. Kind of experiment: Antibacterial activity against Enterococcus faecium MB3 after 24 hrs by microdilution assay. It counts as functional. Particulars: MB3, 24 h. A digest of the protocol: (§2)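 Broth microdilution MIC against clinical or seawater-isolated strains (identified by standard procedures and MALDI-TOF), with compound solutions and testing as in earlier work. MIC reported in μg/mL and μM.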
For orientation: Broth dilution looks for growth in wells or tubes with falling amounts of substance.
`COC(=O)[C@]1(C)CCC[C@@]2(C)[C@H]1CC[C@@](C)(O)[C@@H]2CC/C(C)=C/C[C@H]1OC(=O)C=C1C` gave an MIC of 148 µM (≈ 64 µg/mL).

The next experiment deals with Enterococcus gallinarum. Kind of experiment: Antibacterial activity against Vancomycin resistant Enterococcus gallinarum MB111 after 24 hrs by microdilution assay. Format: functional. Particulars: MB111, 24 h. The gist of the method: as §1
Molecule `COC(=O)[C@]1(C)CCC[C@@]2(C)[C@H]1CC[C@@](C)(O)[C@@H]2CC/C(C)=C/C[C@H]1OC(=O)C=C1C` came in with an MIC of 148 µM (≈ 64 µg/mL).

For a further experiment, the system named is Staphylococcus capitis. Kind of experiment: Antibacterial activity against Methicillin-resistant Staphylococcus capitis MB71 after 24 hrs by microdilution assay. It counts as functional. Particulars: MB71, 24 h. The gist of the method: as §1
`COC(=O)[C@]1(C)CCC[C@@]2(C)[C@H]1CC[C@@](C)(O)[C@@H]2CC/C(C)=C/C[C@H]1OC(=O)C=C1C` yielded a minimum inhibitory concentration (MIC) of 148 µM (≈ 64 µg/mL).

A further experiment relates to Staphylococcus aureus. Kind of experiment: Antibacterial activity against Methicillin-resistant Staphylococcus aureus MB188 after 24 hrs by microdilution assay. Format: functional. Particulars: MB188, 24 h. The gist of the method: as §1
For `COC(=O)[C@]1(C)CCC[C@@]2(C)[C@H]1CC[C@@](C)(O)[C@@H]2CC/C(C)=C/C[C@H]1OC(=O)C=C1C`, the MIC was found to be 296 µM (≈ 128 µg/mL).

In another experiment the test system is Enterococcus avium. The experiment in a line: Antibacterial activity against Enterococcus avium MB119 after 24 hrs by microdilution assay. Particulars: MB119, 24 h. It counts as functional. A digest of the protocol: as §2
For the molecule `COC(=O)[C@]1(C)CCC[C@@]2(C)[C@H]1CC[C@@](C)(O)[C@@H]2CC/C(C)=C/C[C@H]1OC(=O)C=C1C`, the lowest concentration to inhibit growth (MIC) was 296 µM (≈ 128 µg/mL).

In the next experiment the test system is Staphylococcus hominis. Kind of experiment: Antibacterial activity against Methicillin-resistant Staphylococcus hominis MB124 after 24 hrs by microdilution assay. Format: functional. The following applies: MB124, 24 h. A digest of the protocol:
as §1
In turn, `COC(=O)[C@]1(C)CCC[C@@]2(C)[C@H]1CC[C@@](C)(O)[C@@H]2CC/C(C)=C/C[C@H]1OC(=O)C=C1C` came in with an MIC of 296 µM (≈ 128 µg/mL).

Another experiment has as its system Enterococcus casseliflavus. The experiment in a line: Antibacterial activity against Vancomycin resistant Enterococcus casseliflavus MB159 after 24 hrs by microdilution assay. Particulars: MB159, 24 h. It counts as functional. The gist of the method: as §1
`COC(=O)[C@]1(C)CCC[C@@]2(C)[C@H]1CC[C@@](C)(O)[C@@H]2CC/C(C)=C/C[C@H]1OC(=O)C=C1C` showed an MIC of 296 µM (≈ 128 µg/mL).

In a further experiment the test system is Enterococcus faecalis. The experiment in a line: Antibacterial activity against Vancomycin resistant Enterococcus faecalis MB1 after 24 hrs by microdilution assay. It counts as functional. The following applies: MB1, 24 h. The gist of the method: as §1
For the molecule `COC(=O)[C@]1(C)CCC[C@@]2(C)[C@H]1CC[C@@](C)(O)[C@@H]2CC/C(C)=C/C[C@H]1OC(=O)C=C1C`, 74.1 µM (≈ 32.1 µg/mL) was the least that counted as inhibitory (MIC). In other words, the double-digit micromolar range.

In the next experiment the test system is Staphylococcus haemolyticus. Kind of experiment: Antibacterial activity against Methicillin-resistant Staphylococcus haemolyticus MB115 after 24 hrs by microdilution assay. It counts as functional. The following applies: MB115, 24 h. A digest of the protocol: as §1
`COC(=O)[C@]1(C)CCC[C@@]2(C)[C@H]1CC[C@@](C)(O)[C@@H]2CC/C(C)=C/C[C@H]1OC(=O)C=C1C`: inhibition of growth (MIC) required 296 µM (≈ 128 µg/mL).

The next experiment has as its system Enterococcus durans. The experiment in a line: Antibacterial activity against Enterococcus durans MB113 after 24 hrs by microdilution assay. Format: functional. The following applies: MB113, 24 h. A digest of the protocol: as §2
`COC(=O)[C@]1(C)CCC[C@@]2(C)[C@H]1CC[C@@](C)(O)[C@@H]2CC/C(C)=C/C[C@H]1OC(=O)C=C1C` returned an MIC of 296 µM (≈ 128 µg/mL).

The next experiment has as its system Staphylococcus epidermidis. The experiment in a line: Antibacterial activity against Methicillin-resistant Staphylococcus epidermidis MB169 after 24 hrs by microdilution assay. Particulars: MB169, 24 h. Format: functional. The gist of the method: as §1
The molecule `COC(=O)[C@]1(C)CCC[C@@]2(C)[C@H]1CC[C@@](C)(O)[C@@H]2CC/C(C)=C/C[C@H]1OC(=O)C=C1C` came in with an MIC of over 128 µg/mL.

A further experiment concerns Enterococcus faecalis. The experiment in a line: Antibacterial activity against Vancomycin resistant Enterococcus faecalis MB19 after 24 hrs by microdilution assay. Particulars: MB19, 24 h. It counts as functional. A digest of the protocol: as §1
Turning to `COC(=O)[C@]1(C)CCC[C@@]2(C)[C@H]1CC[C@@](C)(O)[C@@H]2CC/C(C)=C/C[C@H]1OC(=O)C=C1C`, the MIC turned out to be 148 µM (≈ 64 µg/mL).

In a further experiment the test system is Enterococcus faecium. The experiment in a line: Antibacterial activity against Enterococcus faecium MB2 after 24 hrs by microdilution assay. Particulars: MB2, 24 h. Format: functional. A digest of the protocol:
as §2
Molecule `COC(=O)[C@]1(C)CCC[C@@]2(C)[C@H]1CC[C@@](C)(O)[C@@H]2CC/C(C)=C/C[C@H]1OC(=O)C=C1C` gave an MIC of 296 µM (≈ 128 µg/mL).

The subject of the next experiment is Staphylococcus epidermidis. Kind of experiment: Antibacterial activity against Methicillin-resistant Staphylococcus epidermidis MB165 after 24 hrs by microdilution assay. Format: functional. The following applies: MB165, 24 h. A digest of the protocol:
as §1
Regarding `COC(=O)[C@]1(C)CCC[C@@]2(C)[C@H]1CC[C@@](C)(O)[C@@H]2CC/C(C)=C/C[C@H]1OC(=O)C=C1C`, the MIC is 296 µM (≈ 128 µg/mL).

Another experiment has as its system Staphylococcus saprophyticus. Kind of experiment: Antibacterial activity against Staphylococcus saprophyticus MB41 after 24 hrs by microdilution assay. Particulars: MB41, 24 h. It counts as functional. The gist of the method:
as §2
In turn, `COC(=O)[C@]1(C)CCC[C@@]2(C)[C@H]1CC[C@@](C)(O)[C@@H]2CC/C(C)=C/C[C@H]1OC(=O)C=C1C` came in with a minimum inhibitory concentration (MIC) of 296 µM (≈ 128 µg/mL).

The next experiment concerns Staphylococcus simulans. Kind of experiment: Antibacterial activity against Staphylococcus simulans MB94 after 24 hrs by microdilution assay. Format: functional. The following applies: MB94, 24 h. The gist of the method:
as §2
`COC(=O)[C@]1(C)CCC[C@@]2(C)[C@H]1CC[C@@](C)(O)[C@@H]2CC/C(C)=C/C[C@H]1OC(=O)C=C1C` registered an MIC of over 128 µg/mL.

The next experiment concerns Enterococcus faecium. Kind of experiment: Antibacterial activity against Enterococcus faecium MB152 after 24 hrs by microdilution assay. Format: functional. Particulars: MB152, 24 h. A digest of the protocol:
as §2
For `COC(=O)[C@]1(C)CCC[C@@]2(C)[C@H]1CC[C@@](C)(O)[C@@H]2CC/C(C)=C/C[C@H]1OC(=O)C=C1C`, the MIC turned out to be 296 µM (≈ 128 µg/mL).

A further experiment has as its system Staphylococcus warneri. Kind of experiment: Antibacterial activity against Methicillin-resistant Staphylococcus warneri MB74 after 24 hrs by microdilution assay. It counts as functional. Particulars: MB74, 24 h. A digest of the protocol: as §1
Take `COC(=O)[C@]1(C)CCC[C@@]2(C)[C@H]1CC[C@@](C)(O)[C@@H]2CC/C(C)=C/C[C@H]1OC(=O)C=C1C`: it took 148 µM (≈ 64 µg/mL) to inhibit growth (MIC).

The subject of another experiment is Staphylococcus lugdunensis. The experiment in a line: Antibacterial activity against Staphylococcus lugdunensis MB96 after 24 hrs by microdilution assay. It counts as functional. The following applies: MB96, 24 h. A digest of the protocol: as §2
`COC(=O)[C@]1(C)CCC[C@@]2(C)[C@H]1CC[C@@](C)(O)[C@@H]2CC/C(C)=C/C[C@H]1OC(=O)C=C1C` displayed an MIC of 296 µM (≈ 128 µg/mL).

The test system of another experiment is Staphylococcus aureus. Kind of experiment: Antibacterial activity against Methicillin-resistant Staphylococcus aureus MB18 after 24 hrs by microdilution assay. Format: functional. The following applies: MB18, 24 h. The gist of the method:
as §1
As for `COC(=O)[C@]1(C)CCC[C@@]2(C)[C@H]1CC[C@@](C)(O)[C@@H]2CC/C(C)=C/C[C@H]1OC(=O)C=C1C`, the MIC is over 128 µg/mL.

In a further experiment the test system is Enterococcus faecalis. Kind of experiment: Antibacterial activity against Enterococcus faecalis MB76 after 24 hrs by microdilution assay. The following applies: MB76, 24 h. It counts as functional. A digest of the protocol:
as §1
As to `COC(=O)[C@]1(C)CCC[C@@]2(C)[C@H]1CC[C@@](C)(O)[C@@H]2CC/C(C)=C/C[C@H]1OC(=O)C=C1C`, the MIC was 148 µM (≈ 64 µg/mL).

A word on the MIC: it is the lowest concentration that inhibits growth of the organism. A high value points to a need for much substance.
